Test results reported in article PMC8908367 (ACS Omega, 2022).

What was measured:
[1] = system: T. cruzi CA-I/72 amastigotes; assay type: cell-based, Trypanosoma cruzi
Procedure, shortened: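 Test compound in DMSO acoustically spotted into 384-well plates. C2C12 mouse […] (500/well) and CA-I/72 T. cruzi (7500/well; strain kept by weekly C2C12 coculture passage) added together, 72 h at 37 °C, 5% CO2. Fixed in 4% paraformaldehyde/PBS, DAPI 5 μg/mL 1 h, imaged at 10×. Automated host and parasite nuclei counts fitted to CC50 and EC50 curves; SI = CC50/EC50.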

[2] = Host cell toxicity in the high-content imaging assay; assay type: cell-based; conditions: mouse
[3] = system: T. cruzi intracellular parasite; conditions: cited from earlier work
trypanothione reductase = conditions: cited from earlier work

| SMILES | SI (Selectivity Index = CC50/EC50) ([1]; CC50 C2C12 / EC50 T. cruzi CA-I/72) | EC50 ([1]; Trypanosoma cruzi, C2C12, 72 h, read-out: EC50, inhibition of T. cruzi amastigote replication) [µM] | CC50 at 72 h [2] [µM] | activity against the intracellular parasite in vitro [3] | inhibition of trypanothione reductase (trypanothione reductase) |
| --- | --- | --- | --- | --- | --- |
| O=C(Cn1ccnc1[N+](=O)[O-])NCc1ccccc1 [Benznidazole] | >22 | 2.2 ± 0.0013 | > 50 |  |  |
| C=C1C(=O)[C@H]2O[C@]23C[C@H]2CC(C)(C)[C@H](O)[C@H]2[C@]13C [hypnophilin] |  |  |  | showed activity | potent inhibitor |
